Assay results published in ChEMBL document CHEMBL1139582, “Interaction of chiral MS-245 analogs at h5-HT6 receptors” (Bioorg Med Chem Lett, 2005).
pKi: −log10 of the molar value.

target: 5-hydroxytryptamine receptor 6 (Homo sapiens, UniProt P50406); test: Binding affinity against h5-HT6 receptor transiently expressed in HEK293 cells; format: cell-based
How it was run: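 Harvested transfected cells 72 h post-transfection (medium changed at 24 h; dialyzed serum added 24 h later to remove 5-HT), washed in PBS pH 7.40, stored frozen at -80 °C. Competition binding at room temperature, 90 min, in 50 mM Tris-Cl, 10 mM MgCl2, 0.1 mM EDTA pH 7.40 with [3H]LSD 1 nM final; 10 µM clozapine defines nonspecific binding.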

5-hydroxytryptamine receptor 6, sequence (P50406 whole entry): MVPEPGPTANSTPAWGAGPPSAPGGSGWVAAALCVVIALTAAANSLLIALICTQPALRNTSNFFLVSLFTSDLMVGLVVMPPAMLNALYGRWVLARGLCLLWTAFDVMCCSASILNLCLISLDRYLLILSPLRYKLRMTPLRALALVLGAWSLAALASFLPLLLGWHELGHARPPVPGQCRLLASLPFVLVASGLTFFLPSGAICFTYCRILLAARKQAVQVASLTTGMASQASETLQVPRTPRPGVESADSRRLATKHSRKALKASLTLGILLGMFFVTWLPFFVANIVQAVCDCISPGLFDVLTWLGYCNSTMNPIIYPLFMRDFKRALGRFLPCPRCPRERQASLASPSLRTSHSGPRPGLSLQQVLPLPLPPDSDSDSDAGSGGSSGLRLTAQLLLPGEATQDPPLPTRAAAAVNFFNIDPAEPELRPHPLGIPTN

Row | Structure (SMILES) | pKi
1 | CN1CCC[C@@H]1Cc1cn(S(=O)(=O)c2ccccc2)c2ccccc12 | 9.52
2 | O=S(=O)(c1ccccc1)n1cc(C[C@@H]2CCCN2)c2ccccc21 | 7.34
3 | O=S(=O)(c1ccccc1)n1cc(C[C@H]2CCCN2)c2ccccc21 | 8.11
4 | CN1CCC[C@@H]1Cn1cc(Cc2ccccc2)c2ccccc21 | 8.00
5 | CN1CCC[C@H]1Cc1cn(S(=O)(=O)c2ccccc2)c2ccccc12 | 8.77
6 | CN1CCC[C@H]1Cn1cc(Cc2ccccc2)c2ccccc21 | 7.54
7 | c1ccc2c(C[C@@H]3CCCN3)c[nH]c2c1 | 5.62
8 | CN1CCC[C@@H]1Cc1c[nH]c2ccccc12 | 6.19
9 | c1ccc2c(C[C@H]3CCCN3)c[nH]c2c1 | 7.22
10 | CN1CCC[C@H]1Cc1c[nH]c2ccccc12 | 8.04
11 | CN(C)CCc1cn(S(=O)(=O)c2ccccc2)c2ccccc12 | 8.40
